{"data": "Results gathered from unrelated publications", "target": "Tyrosine-protein kinase Fer (FER, Homo sapiens, UniProt P16591)", "note": "Lines come from different studies, so protocols differ."}
{"SMILES": "Cc1nn(C)cc1-c1nc2c(N3CCN(Cc4ccc(Cl)cc4)CC3)c(Cl)cnc2[nH]1", "test": "binding, competition with immobilised ligand", "setting": "1 µM", "endpoint": "remaining binding", "value": "100%"}
{"SMILES": "COc1cc(Nc2ncc(F)c(Nc3ccc4c(n3)NC(=O)C(C)(C)O4)n2)cc(OC)c1OC", "test": "binding, competition with immobilised ligand", "setting": "10 µM", "endpoint": "inhibition", "value": "78%"}
{"SMILES": "Cn1cncc1[C@@](O)(COc1ccc(C#N)cc1-c1ccc(OC(F)(F)F)cc1)c1ccc(C#N)cc1", "test": "cell-free assay, competition with immobilised ligand", "setting": "1 µM", "endpoint": "remaining binding", "value": "100%"}
{"SMILES": "C#Cc1n[nH]c2c(-c3cn([C@@H](C)c4ccccc4)c(=O)[nH]c3=O)cc(F)cc12", "test": "enzyme activity, inhibitor", "setting": "0.1 µM", "endpoint": "inhibition", "value": "1.5%"}
{"SMILES": "CC(C)(C)c1cc(C=C(C#N)C#N)cc(Br)c1O", "test": "enzyme activity, inhibitor", "setting": "0.5 µM", "endpoint": "remaining activity", "value": "100%"}
{"SMILES": "C#Cc1n[nH]c2c(-c3cn([C@@H](C)c4ccccn4)c(=O)[nH]c3=O)cc(F)cc12", "test": "enzyme activity, inhibitor", "setting": "0.1 µM", "endpoint": "inhibition", "value": "3.7%"}
{"SMILES": "Cn1cc(-c2cccc(N3CCc4c(sc5c4CC(C)(C)C5)C3=O)c2CO)cc(Nc2ccncn2)c1=O", "test": "enzyme activity, inhibitor", "setting": "1 µM", "endpoint": "inhibition", "value": "9%"}
{"SMILES": "CCn1cnc2c(Nc3cccc(Cl)c3)nc(N[C@H]3CCCC[C@H]3N)nc21", "test": "enzyme activity, inhibitor", "setting": "0.5 µM", "endpoint": "remaining activity", "value": "86.8%"}
{"SMILES": "Cn1cc(-c2cc(F)cc(N3CCn4c(cc5c4CCCC5)C3=O)c2CO)cc(Nc2ccc(N3CCN(C4COC4)CC3)cn2)c1=O", "test": "enzyme activity, inhibitor", "setting": "0.1 µM", "endpoint": "inhibition", "value": "10%"}
{"SMILES": "COc1ncccc1-c1cnn2ccc(N3CCN(C(=O)OC(C)C)CC3)nc12", "test": "binding, competition with immobilised ligand", "setting": "1 µM", "endpoint": "remaining binding", "value": "100%"}
{"SMILES": "Nc1ncc(-c2nc(N3CCOCC3)nc(N3CCOCC3)n2)c(C(F)F)n1", "test": "binding, competition with immobilised ligand", "setting": "10 µM", "endpoint": "remaining binding", "value": "67%"}
